Assay results taken from ChEMBL document CHEMBL1153726, “Synthesis and anticancer activity of sclerophytin-inspired hydroisobenzofurans” (Bioorg Med Chem Lett, 2009).

Key:
[1] = Antitumor activity against human KB3 cells after 96 hrs by MTT assay; format: functional, cell-based; settings: KB3, 96 h
How it was run: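 Human KB-3 carcinoma cells exposed to increasing compound concentrations; viability read by MTT colorimetric assay after 96 h. Values are means of triplicate assays, expressed relative to untreated controls.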

SNB-75 = assay: Growth inhibition of human SNB75 cells at 10 uM after 96 hrs by MTT assay; format: functional; parameters: scale not given: the % may be the effect or the level left
A549 = assay: Growth inhibition of human A549 cells at 10 uM after 96 hrs by MTT assay; format: functional; parameters: scale not given: the % may be the effect or the level left
SN12C = assay: Growth inhibition of human SN12C cells at 10 uM after 96 hrs by MTT assay; format: functional; parameters: scale not given: the % may be the effect or the level left
HCT-116 = assay: Growth inhibition of human HCT116 cells at 10 uM after 96 hrs by MTT assay; format: functional; parameters: scale not given: the % may be the effect or the level left
MDA-MB-435 = assay: Growth inhibition of human MDA-MB-435 cells at 10 uM after 96 hrs by MTT assay; format: functional; parameters: scale not given: the % may be the effect or the level left
A498 = assay: Growth inhibition of human A498 cells at 10 uM after 96 hrs by MTT assay; format: functional; parameters: scale not given: the % may be the effect or the level left
SW-620 = assay: Growth inhibition of human SW620 cells at 10 uM after 96 hrs by MTT assay; format: functional; parameters: scale not given: the % may be the effect or the level left
HT-29 = assay: Growth inhibition of human HT-29 cells at 10 uM after 96 hrs by MTT assay; format: functional; parameters: scale not given: the % may be the effect or the level left
SNB-19 = assay: Growth inhibition of human SNB19 cells at 10 uM after 96 hrs by MTT assay; format: functional; parameters: scale not given: the % may be the effect or the level left
NCI/ADR-RES = assay: Growth inhibition of human NCI/ADR-RES cells at 10 uM after 96 hrs by MTT assay; format: functional; parameters: scale not given: the % may be the effect or the level left
[2] = Growth inhibition of human Hs 578T cells at 10 uM after 96 hrs by MTT assay; format: functional; parameters: scale not given: the % may be the effect or the level left
SF-539 = assay: Growth inhibition of human SF539 cells at 10 uM after 96 hrs by MTT assay; format: functional; parameters: scale not given: the % may be the effect or the level left
UACC-62 = assay: Growth inhibition of human UACC62 cells at 10 uM after 96 hrs by MTT assay; format: functional; parameters: scale not given: the % may be the effect or the level left
K562 = assay: Growth inhibition of human K562 cells at 10 uM after 96 hrs by MTT assay; format: functional; parameters: scale not given: the % may be the effect or the level left
T47D = assay: Growth inhibition of human T47D cells at 10 uM after 96 hrs by MTT assay; format: functional; parameters: scale not given: the % may be the effect or the level left
TK-10 = assay: Growth inhibition of human TK10 cells at 10 uM after 96 hrs by MTT assay; format: functional; parameters: scale not given: the % may be the effect or the level left
Malme-3M = assay: Growth inhibition of human MALME-3M cells at 10 uM after 96 hrs by MTT assay; format: functional; parameters: scale not given: the % may be the effect or the level left
ACHN = assay: Growth inhibition of human ACHN cells at 10 uM after 96 hrs by MTT assay; format: functional; parameters: scale not given: the % may be the effect or the level left
RXF 393 = assay: Growth inhibition of human RXF393 cells at 10 uM after 96 hrs by MTT assay; format: functional; parameters: scale not given: the % may be the effect or the level left
SK-MEL-2 = assay: Growth inhibition of human SK-MEL-2 cells at 10 uM after 96 hrs by MTT assay; format: functional; parameters: scale not given: the % may be the effect or the level left
PC-3 = assay: Growth inhibition of human PC3 cells at 10 uM after 96 hrs by MTT assay; format: functional; parameters: scale not given: the % may be the effect or the level left
LOX IMVI = assay: Growth inhibition of human LOXIMVI cells at 10 uM after 96 hrs by MTT assay; format: functional; parameters: scale not given: the % may be the effect or the level left
MOLT-4 = assay: Growth inhibition of human MOLT4 cells at 10 uM after 96 hrs by MTT assay; format: functional; parameters: scale not given: the % may be the effect or the level left
HOP-92 = assay: Growth inhibition of human HOP92 cells at 10 uM after 96 hrs by MTT assay; format: functional; parameters: scale not given: the % may be the effect or the level left
786-0 = assay: Growth inhibition of human 786-0 cells at 10 uM after 96 hrs by MTT assay; format: functional; parameters: scale not given: the % may be the effect or the level left
IGROV-1 = assay: Growth inhibition of human IGROV1 cells at 10 uM after 96 hrs by MTT assay; format: functional; parameters: scale not given: the % may be the effect or the level left
M14 = assay: Growth inhibition of human M14 cells at 10 uM after 96 hrs by MTT assay; format: functional; parameters: scale not given: the % may be the effect or the level left
SK-MEL-5 = assay: Growth inhibition of human SK-MEL-5 cells at 10 uM after 96 hrs by MTT assay; format: functional; parameters: scale not given: the % may be the effect or the level left
SF-268 = assay: Growth inhibition of human SF268 cells at 10 uM after 96 hrs by MTT assay; format: functional; parameters: scale not given: the % may be the effect or the level left
HCC 2998 = assay: Growth inhibition of human HCC2998 cells at 10 uM after 96 hrs by MTT assay; format: functional; parameters: scale not given: the % may be the effect or the level left
DU-145 = assay: Growth inhibition of human DU145 cells at 10 uM after 96 hrs by MTT assay; format: functional; parameters: scale not given: the % may be the effect or the level left
KM12 = assay: Growth inhibition of human KM12 cells at 10 uM after 96 hrs by MTT assay; format: functional; parameters: scale not given: the % may be the effect or the level left
OVCAR-5 = assay: Growth inhibition of human OVCAR5 cells at 10 uM after 96 hrs by MTT assay; format: functional; parameters: scale not given: the % may be the effect or the level left
NCI-H23 = assay: Growth inhibition of human NCI-H23 cells at 10 uM after 96 hrs by MTT assay; format: functional; parameters: scale not given: the % may be the effect or the level left
NCI-H460 = assay: Growth inhibition of human NCI-H460 cells at 10 uM after 96 hrs by MTT assay; format: functional; parameters: scale not given: the % may be the effect or the level left
OVCAR-3 = assay: Growth inhibition of human OVCAR-3 cells at 10 uM after 96 hrs by MTT assay; format: functional; parameters: scale not given: the % may be the effect or the level left
CCRF-CEM = assay: Growth inhibition of human CCRF-CEM cells at 10 uM after 96 hrs by MTT assay; format: functional; parameters: scale not given: the % may be the effect or the level left
HCT-15 = assay: Growth inhibition of human HCT15 cells at 10 uM after 96 hrs by MTT assay; format: functional; parameters: scale not given: the % may be the effect or the level left
HOP-62 = assay: Growth inhibition of human HOP62 cells at 10 uM after 96 hrs by MTT assay; format: functional; parameters: scale not given: the % may be the effect or the level left
SK-MEL-28 = assay: Growth inhibition of human SK-MEL-28 cells at 10 uM after 96 hrs by MTT assay; format: functional; parameters: scale not given: the % may be the effect or the level left
MDA-MB-468 = assay: Growth inhibition of human MDA-MB-468 cells at 10 uM after 96 hrs by MTT assay; format: functional; parameters: scale not given: the % may be the effect or the level left
OVCAR-4 = assay: Growth inhibition of human OVCAR4 cells at 10 uM after 96 hrs by MTT assay; format: functional; parameters: scale not given: the % may be the effect or the level left
UACC-257 = assay: Growth inhibition of human UACC257 cells at 10 uM after 96 hrs by MTT assay; format: functional; parameters: scale not given: the % may be the effect or the level left
MCF7 = assay: Growth inhibition of human MCF7 cells at 10 uM after 96 hrs by MTT assay; format: functional; parameters: scale not given: the % may be the effect or the level left
SR = assay: Growth inhibition of human SR cells at 10 uM after 96 hrs by MTT assay; format: functional; parameters: scale not given: the % may be the effect or the level left
MDA-MB-231 = assay: Growth inhibition of human MDA-MB-231 cells at 10 uM after 96 hrs by MTT assay; format: functional; parameters: scale not given: the % may be the effect or the level left
COLO 205 = assay: Growth inhibition of human COLO205 cells at 10 uM after 96 hrs by MTT assay; format: functional; parameters: scale not given: the % may be the effect or the level left
SK-OV-3 = assay: Growth inhibition of human SKOV3 cells at 10 uM after 96 hrs by MTT assay; format: functional; parameters: scale not given: the % may be the effect or the level left
NCI-H522 = assay: Growth inhibition of human NCI-H522 cells at 10 uM after 96 hrs by MTT assay; format: functional; parameters: scale not given: the % may be the effect or the level left
OVCAR-8 = assay: Growth inhibition of human OVCAR8 cells at 10 uM after 96 hrs by MTT assay; format: functional; parameters: scale not given: the % may be the effect or the level left
NCI-H322M = assay: Growth inhibition of human NCI-H322M cells at 10 uM after 96 hrs by MTT assay; format: functional; parameters: scale not given: the % may be the effect or the level left
U-251 = assay: Growth inhibition of human U251 cells at 10 uM after 96 hrs by MTT assay; format: functional; parameters: scale not given: the % may be the effect or the level left
UO-31 = assay: Growth inhibition of human UO31 cells at 10 uM after 96 hrs by MTT assay; format: functional; parameters: scale not given: the % may be the effect or the level left
EKVX = assay: Growth inhibition of human EKVX cells at 10 uM after 96 hrs by MTT assay; format: functional; parameters: scale not given: the % may be the effect or the level left
HL-60(TB) = assay: Growth inhibition of human HL-60(TB) cells at 10 uM after 96 hrs by MTT assay; format: functional; parameters: scale not given: the % may be the effect or the level left
NCI-H226 = assay: Growth inhibition of human NCI-H226 cells at 10 uM after 96 hrs by MTT assay; format: functional; parameters: scale not given: the % may be the effect or the level left
[3] = Growth inhibition of human RPMI8266 cells at 10 uM after 96 hrs by MTT assay; format: functional; parameters: scale not given: the % may be the effect or the level left
BT-549 = assay: Growth inhibition of human BT549 cells at 10 uM after 96 hrs by MTT assay; format: functional; parameters: scale not given: the % may be the effect or the level left

C=C(C)[C@H]1CC(=O)C(C)=C2[C@@H](C(=O)OCC)O[C@@H](c3cccc(Cl)c3Cl)[C@@H]21
IC50 [1]: 5 µM

C=C(C)[C@H]1CC=C(C)[C@@]2(O)[C@@H]1[C@H](c1cccc(Br)c1)O[C@@H]2C(=O)OCC
IC50 [1]: 3 µM

C=C(C)[C@H]1CC=C(C)[C@@]2(O)[C@@H]1[C@H](c1ccc(Cl)cc1Cl)O[C@@H]2C(=O)OCC
Activity (SNB-75): 82.61% | Activity (A549): 90.16% | Activity (SN12C): 98.08% | Activity (HCT-116): 84.08% | Activity (MDA-MB-435): 107.24% | Activity (A498): 102.47% | Activity (SW-620): 97.1% | Activity (HT-29): 93.83% | Activity (SNB-19): 87.9% | Activity (NCI/ADR-RES): 101.67% | Activity [2]: 100.26% | Activity (SF-539): 100.6% | Activity (UACC-62): 84.48% | Activity (K562): 79.96% | Activity (T47D): 94.32% | Activity (TK-10): 119.56% | Activity (Malme-3M): 117.74% | Activity (ACHN): 109.85% | Activity (RXF 393): 95.61% | Activity (SK-MEL-2): 106.54% | Activity (PC-3): 99.33% | Activity (LOX IMVI): 98% | Activity (MOLT-4): 98.02% | Activity (HOP-92): 94.71% | Activity (786-0): 87.09% | Activity (IGROV-1): 82.34% | Activity (M14): 104.29% | Activity (SK-MEL-5): 102.55% | Activity (SF-268): 100.46% | Activity (HCC 2998): 108.86% | Activity (DU-145): 110.29% | Activity (KM12): 99.49% | Activity (OVCAR-5): 103.98% | Activity (NCI-H23): 97.89% | Activity (NCI-H460): 108.8% | Activity (OVCAR-3): 112.11% | Activity (CCRF-CEM): 98.31% | Activity (HCT-15): 108.1% | Activity (HOP-62): 92.21% | Activity (SK-MEL-28): 113.23% | Activity (MDA-MB-468): 94.32% | Activity (OVCAR-4): 93.31% | Activity (UACC-257): 94.54% | Activity (MCF7): 104.98% | Activity (SR): 82.5% | Activity (MDA-MB-231): 101.68% | Activity (COLO 205): 122.22% | Activity (SK-OV-3): 98.68% | Activity (NCI-H522): 82.73% | Activity (OVCAR-8): 94.44% | Activity (NCI-H322M): 113.73% | Activity (U-251): 103.59% | Activity (UO-31): 90.72% | Activity (EKVX): 104.39% | Activity (HL-60(TB)): 100.94% | Activity (NCI-H226): 97.47% | Activity [3]: 106.77% | IC50 [1]: 3 µM | Activity (BT-549): 139.44%

C=C(C)[C@H]1CC(=O)C(C)=C2[C@@H](C(=O)OCC)O[C@@H](c3ccccc3Br)[C@@H]21
IC50 [1]: 70 µM

C=C(C)[C@H]1CC=C(C)[C@@]2(O)[C@@H]1[C@H](c1ccccc1Br)O[C@@H]2C(=O)OCC1CC1
IC50 [1]: 50 µM
